Screens: PubChem, several laboratories
AI-2 QS mod: modulators of Vibrio harveyi AI-2 quorum sensing system. Vibrio harveyi JMH597 AI-2 luminescence/OD600 ratio, 9 h; stronger effect = lower value; strain lacks LuxN and CqsS sensors; 0 = neutral-control median. activity change, % at 7.5 µM. actives 0.4% (n = 300,000). AID 2094; in the data active = activity change below about -75%, passing the limit was not always enough; inconclusive = no clear call, values can overlap the other calls;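 note: luminescence divided by OD600 gain over 9 h not by final OD600 alone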
Mot1-301 SUMO: blocks SUMOylation pathway, rescuing yeast Mot1-301 growth; actives 1% (n = 320,000); growth rescue, % at 18.8 µM; S. cerevisiae Mot1-301 growth rescue, ATP luminescence, 38.5C; percent above DMSO median, 100 means doubled; AID 2716;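 active = every valid replicate shows activation above 250% relative to neutral control wells; inactive = the rest, any valid replicate at or below 250%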;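 note: OY570 slx delta 5 strain wells were the positive control but not used for scaling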
KCC2 mod: modulates chloride dependent transport by human KCC2; Q9H2X9; KCC2 cells, thallium flux FluoZin-2 fluorescence; B-score of Tl+ flux slope (higher = more flux/activation; lower = inhibition) at 10 µM; actives 2.2% (n = 190,000); AID 1456;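 active = thallium flux slope and its plate-corrected score both differing from the plate sample mean at a set confidence after two filtering rounds, in either direction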;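 note: slope of fluorescence scaled to starting intensity during 10 to 20 s after thallium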
KCNQ1 block: blocks the human KCNQ1 potassium channel; P51787; CHO-K1 KCNQ1, FluxOR thallium flux fluorescence; stronger effect = higher value; B-score at 10 µM; actives 1.3% (n = 310,000);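 active = compounds whose thallium flux B-score, printed positive for inhibition, exceeds three library SD while starting fluorescence stays within three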;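 note: channel opened by potassium depolarization with thallium stimulus after 20 min compound exposure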
hERG rescue: shields human hERG channel from block by proarrhythmic agents. CHO-hERG, FluxOR thallium flux, dofetilide IC70 present. activation (rescue from dofetilide block), less the hit threshold, % at 10 µM. actives 0.51% (n = 310,000). AID 1511;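 active = activation above the mean of controls blocked by dofetilide plus 5 SD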;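 note: thallium influx through hERG after potassium depolarization seen as dye fluorescence rise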
Target sequence (Q12809 whole entry, looked up): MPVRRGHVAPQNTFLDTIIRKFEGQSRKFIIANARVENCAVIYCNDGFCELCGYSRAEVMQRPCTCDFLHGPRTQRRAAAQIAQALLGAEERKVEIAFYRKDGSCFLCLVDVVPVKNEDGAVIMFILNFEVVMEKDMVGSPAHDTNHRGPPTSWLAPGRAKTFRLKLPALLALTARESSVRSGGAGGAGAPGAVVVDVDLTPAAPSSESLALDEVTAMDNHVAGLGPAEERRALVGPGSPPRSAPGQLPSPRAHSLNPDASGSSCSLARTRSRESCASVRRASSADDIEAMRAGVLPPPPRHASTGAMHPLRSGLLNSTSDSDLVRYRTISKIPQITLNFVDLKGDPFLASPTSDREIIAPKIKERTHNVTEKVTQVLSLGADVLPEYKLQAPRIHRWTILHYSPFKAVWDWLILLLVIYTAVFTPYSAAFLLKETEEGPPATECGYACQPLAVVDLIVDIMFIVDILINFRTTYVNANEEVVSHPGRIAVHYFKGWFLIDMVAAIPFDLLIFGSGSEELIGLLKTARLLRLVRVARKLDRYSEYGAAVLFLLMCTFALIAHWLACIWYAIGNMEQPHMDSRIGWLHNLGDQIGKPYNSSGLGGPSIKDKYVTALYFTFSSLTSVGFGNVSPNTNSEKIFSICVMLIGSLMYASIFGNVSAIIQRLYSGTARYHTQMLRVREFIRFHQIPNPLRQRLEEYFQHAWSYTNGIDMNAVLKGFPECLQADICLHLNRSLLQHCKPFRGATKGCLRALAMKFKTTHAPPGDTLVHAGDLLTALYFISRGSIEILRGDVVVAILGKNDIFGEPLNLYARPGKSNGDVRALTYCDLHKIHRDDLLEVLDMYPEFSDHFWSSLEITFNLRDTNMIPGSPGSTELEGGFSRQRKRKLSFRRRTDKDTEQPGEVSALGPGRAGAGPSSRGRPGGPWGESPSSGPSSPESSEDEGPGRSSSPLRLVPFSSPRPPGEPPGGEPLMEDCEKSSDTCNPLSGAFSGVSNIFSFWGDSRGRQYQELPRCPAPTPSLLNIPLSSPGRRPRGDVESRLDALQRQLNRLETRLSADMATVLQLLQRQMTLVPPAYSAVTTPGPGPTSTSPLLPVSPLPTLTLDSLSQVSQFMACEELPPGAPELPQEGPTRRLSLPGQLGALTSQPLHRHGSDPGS
KCNQ1 act: potentiators or activators of human KCNQ1 potassium channel; P51787; CHO-K1 KCNQ1, thallium flux FluxOR fluorescence; stronger effect = higher value; B-score at 10 µM; actives 0.35% (n = 310,000); AID 2648;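 active = fluorescence ratio B-score, a plate-corrected score, at least three library SD, with initial intensity B-score within 5 SD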
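Doses: Single concentration per compound, DMSO matched to controls | Test system: KCNQ1-transfected CHO-K1 cells | Timing: 90 min dye loading and 20 min compound exposure, both at room temperature | Measured by: Kinetic FluxOR thallium fluorescence, 10-s 1-Hz baseline, 110-s post-stimulus read | Medium: Assay buffer with matched DMSO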
KCC2 secondary: confirmation of human KCC2 transport modulators; shares compounds with KCC2 mod; HEK293-KCC2, thallium flux, FluoZin2 fluorescence; stronger effect = higher value; normalised thallium flux (F/F0 slope) at 10 µM; actives 15% (n = 3,700); AID 1713;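 active = thallium flux slope above the same plate's solvent-only control mean plus 3 SD; inconclusive = the two replicate wells disagree; inactive = no significant difference from solvent-only control wells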
KCC2 bumet counter: thallium flux persisting under bumetanide in KCC2 cells, counter-screen secondary assay | actives 49% (n = 3,700) | AID 1714 | HEK293-KCC2 + bumetanide/ouabain, thallium flux FluoZin2; stronger effect = higher value | shares compounds with KCC2 mod | normalized thallium flux at 10 µM;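 active = thallium entry rate above the same plate's blocked-transporter control wells by more than 3 SD; inconclusive = the two repeat wells disagree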;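 note: raw slope of fluorescence over initial fluorescence between 10 and 20 s after thallium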
KCC2 secondary2: confirmation of human KCC2 transport modulators; shares compounds with KCC2 mod; HEK293-KCC2, thallium flux FluoZin2 fluorescence; actives lie on both sides; F/F0 rise rate, 10–20 s post-thallium; normalized thallium flux at 10 µM; actives 23% (n = 3,700); AID 1715;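 active = thallium flux slope more than 3 SD above or below the plate's solvent-only control mean, mostly below; inconclusive = the two repeat wells disagreed; inactive = no significant shift from solvent-only controls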;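 note: raw slope with 0.1% DMSO as baseline and bumetanide as block control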
HEK293 Tl flux: parental HEK flux effect, counter-screen; actives 46% (n = 3,700); thallium flux rate (normalised fluorescence) at 10 µM; HEK293 parental cells, thallium flux FluoZin2, ouabain; baseline-ratio fluorescence slope, 10–20 s after thallium; shares compounds with KCC2 mod;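 active = thallium flux rate significantly above the same plate's solvent-only control wells, beyond their mean plus 3 SD; inconclusive = the two replicate wells gave conflicting results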
KCC2 retest ouab: KCC2 (human) modulation, ouabain retest | shares compounds with KCC2 mod | actives 48% (n = 3,700) | HEK293-KCC2, thallium flux FluoZin2 fluorescence; bidirectional: low = inhibitor, high = activator | raw Tl+ flux slope (below DMSO = inhibition, above = activation) at 10 µM | AID 1717;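 active = thallium flux slope beyond 3 SD from same-plate DMSO control mean in most replicates, usually higher, sometimes lower; inconclusive = repeat tests gave conflicting results; inactive = no significant difference from controls in most replicates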;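 note: slope of initial-normalized fluorescence between seconds 10 and 20 after thallium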
HEK293 Tl flux2: acts in parental HEK cells, second KCC2 counter-screen. shares compounds with KCC2 mod. HEK293 parental, thallium flux FluoZin-2 fluorescence slope. thallium flux slope at 10 µM. actives 33% (n = 3,700);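 active = thallium flux slope above the same plate's solvent-control mean plus 3 SD in both duplicate wells; inconclusive = duplicate wells that disagreed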;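 note: run without ouabain in cells lacking the KCC2 cotransporter; slope of fluorescence scaled to its starting value between 10 and 20 s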
* = called active by the depositor; i = inactive; u = inconclusive; x = no result given. Shown are actives, neighbours in structure and some others; about 4.2% of the full set was active somewhere.

SMILES	AI-2 QS mod	Mot1-301 SUMO	KCC2 mod	KCNQ1 block	hERG rescue	KCNQ1 act	KCC2 secondary	KCC2 bumet counter	KCC2 secondary2	HEK293 Tl flux	KCC2 retest ouab	HEK293 Tl flux2
CCC(C)(C)NC(=O)CN(Cc1ccccc1Cl)C(=O)CCC(=O)Nc1cc(C)ccn1	10	0	0.22	i	-11	i	x	x	x	x	x	x
COc1ccc(/C=C2\CCCC(C(=O)C(F)(F)F)=C2O)cc1	37	-4	x	i	2	i	0.0094	0.024*	0.03	0.011*	0.034*	0.01*
C=CCn1c(Sc2nncn2C)nc2c1c(=O)[nH]c(=O)n2C	14	-1	x	i	-17	i	u	0.0068	0.028	0.0067	0.021	0.0098
Cc1cc(OCC(=O)N(C)C)c2c(-c3ccccc3)cc(=O)oc2c1	27	203	-1	i	-20	i	x	x	x	x	x	x
Cc1cc(S(=O)(=O)N(C)CCc2ccccc2)ccc1-n1cnnn1	12	-2	-4.6*	i	-2	i	0.0082	0.0047	0.024*	0.0074	0.016*	0.01
COC(=O)c1[nH]c2ccc(C)cc2c1NS(=O)(=O)c1ccc(F)c(C)c1	8	164	-2.9*	i	-18	i	0.011	u	0.028	0.0079	0.029	0.01
CCOC(=O)c1c(N/N=C/c2ccncc2)n[nH]c1C	51	-5	18*	i	2	i	0.016	0.0042	0.03	u	0.016	0.0092
COc1cc2[nH]c(=O)n(CCC(=O)NCCCN3CCN(c4ccccc4F)CC3)c(=O)c2cc1OC	4	11	0.0037	i	-9	i	x	x	x	x	x	x
CC(=O)c1ccc(C(=O)Nc2nnc(-c3ccc(Cl)cc3)o2)cc1	u	-7	22*	i	-3	i	0.022*	0.09*	u	0.045*	0.05*	0.016*
CCOC(=O)C1CCCN(C(=O)c2cc3nc(-c4cccc(OC)c4)cc(C(F)(F)F)n3n2)C1 (configuration not stated)	9	0	x	i	-10	i	0.007	0.0044	0.029	0.0073	0.02	0.01
CN(Cc1ccccc1)c1nc2c(c(=O)[nH]c(=O)n2C)n1CCOc1ccccc1	2	1	x	i	-11	i	x	x	x	x	x	x
O=C(O)c1cccc(NS(=O)(=O)c2cccc3nsnc23)c1	-14	8	x	i	-10	i	x	x	x	x	x	x
c1ccc(-c2n[nH]c3ccccc23)cc1	14	21	-2.9*	i	-8	i	0.0077	0.0061	0.03	0.0066	0.02	0.0096
N#Cc1c2n(c3c(=O)[nH]cnc13)CCCC2	29	-7	-0.87	i	-5	i	x	x	x	x	x	x
Cc1ccc(N/C=C/C(=O)c2ccc(C)cc2)cc1	8	44	x	i	-5	i	x	x	x	x	x	x
CCc1nnc(NC(=O)CSc2nnc(Cc3ccccc3)o2)s1	0	-7	x	i	-7	i	0.0072	0.007	0.027	0.0063	u	0.0098
O=C(NC(=S)NNC(=O)c1cc2ccccc2cc1O)c1ccco1	13	x	48*	i	-20	i	0.021*	0.073*	0.034	0.05*	0.058*	0.014*
O=[N+]([O-])CC(c1ccccc1)c1c[nH]c2ccccc12 (configuration not stated)	2	-6	x	i	-4	i	x	x	x	x	x	x
O=C(CSc1cn(CCNC(=O)c2cccs2)c2ccccc12)NC1CCCC1	14	-6	x	i	-7	i	x	x	x	x	x	x
Cc1ccc(/C=N/n2c(-c3ccccc3)n[nH]c2=S)cc1	23	-13	x	i	-11	i	x	x	x	x	x	x
Fc1ccc(CSc2nncn2NC/C=C/c2ccccc2)cc1	18	-8	x	i	-16	i	0.0082	0.004	u	0.0067	u	0.0092
CCOC(=O)Cc1csc(NS(=O)(=O)c2ccc([N+](=O)[O-])cc2)n1	28	21	x	i	-4	i	x	x	x	x	x	x
O=C(Nc1nc2ccccc2s1)C1CCCN1S(=O)(=O)c1ccc(Cl)cc1 (configuration not stated)	24	14	x	i	-12	i	0.0073	0.0048	0.03	0.0083	0.018	0.011
Cc1ccc(C2(C(F)(F)F)NC(=O)N3CCCN=C3S2)cc1 (configuration not stated)	-11	18	3.9*	i	2	i	0.0053	0.0039	0.031	0.0071	0.018	0.0095
N#Cc1c(-c2ccc(F)cc2)ccnc1N1CCOCC1	19	-30	-0.11	i	-3	i	x	x	x	x	x	x
SMILES	AI-2 QS mod	Mot1-301 SUMO	KCC2 mod	KCNQ1 block	hERG rescue	KCNQ1 act	KCC2 secondary	KCC2 bumet counter	KCC2 secondary2	HEK293 Tl flux	KCC2 retest ouab	HEK293 Tl flux2
CS(=O)(=O)N1CCN(c2ccccc2NC(=O)c2ccco2)CC1	17	-2	-1.9	i	-2	i	x	x	x	x	x	x
Cc1ccc2c(Cl)cc(Cl)c(OCC(=O)NC3CCS(=O)(=O)C3)c2n1 (configuration not stated)	9	0	10*	i	-6	i	0.018	0.019*	0.03	0.016*	0.022*	0.015*
Cc1sc2nc(C3CC3)nc(NCCNS(C)(=O)=O)c2c1C	0	x	2.4	i	-4	i	x	x	x	x	x	x
CC[n+]1cccc(-c2nc3ccccc3s2)c1	32	-1	-0.14	i	-13	i	x	x	x	x	x	x
OCC1N=C(c2ccccn2)OC1c1ccccc1 (configuration not stated)	31	8	-5.8*	i	-5	i	0.0072	0.007	0.03	0.0072	0.02	0.01*
COc1ccc(-c2nnc(SCc3ncc(-c4ccccc4)o3)o2)cc1	34	-2	-3*	i	-9	i	0.0068	0.0047	u	0.0066	0.018	0.01
